Assay results as given in PMC4981245 (ACS chemical biology, 2016).
“Also recorded” adds a separate entry of the source. Like-named read-outs stand apart in the source and are kept apart here. Each block holds one molecule with its values, some of them ahead of it.

Legend:
mGlu5 [1] = biological target: T1, mGlu5 (Rattus norvegicus, UniProt P31424); assay type: cell-based; conditions: for EC80 glutamate inhibition hill slope: HEK293A-mGlu5-low
mGlu5 [2] = biological target: T1, mGlu5; assay: [3H]mPEPy inhibition binding, membranes from HEK293A-mGlu5-low; conditions: for displacement of [3H]mPEPy binding, incubation time 4 h: equilibration time extended to 4 h
Method in brief: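 HEK293A-mGlu5-low membranes with ~2 nM [3H]mPEPy and test compound (0.3 nM–30 μM) in Ca2+ assay buffer, RT, 1 h initially, extended to 4 h. […] Filtration on GF/B, ice-cold 0.9% NaCl/50 mM Tris pH 7.4 washes, scintillation counting.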

mGlu5 [3] = biological target: T1, mGlu5; assay type: binding; conditions: for [3H]mPEPy binding after pretreatment, three (5 min) washes: 1 μM pretreatment
Method in brief: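 Whole HEK293A-mGlu5-low cells plated at ~200 000 cells/well on poly-D-lysine. Test compound (1 μM) applied 10 min at RT, with or without UV. Washed either 3 × 5 min or 5 × 1 h at RT in Ca2+ assay buffer. Then ~2 nM [3H]mPEPy for 1 h at RT, ice-cold 0.9% NaCl washes, 0.2 M NaOH lysis overnight, liquid scintillation counting.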

mGlu5 [4] = biological target: T1, mGlu5; assay: Agonist Ca2+ mobilization after acute NAM exposure and extensive washes; assay type: cell-based; conditions: for ΔEmax: change after azido-alkyne 8 (1uM)
mGlu5 [5] = biological target: T1, mGlu5; assay: Modulation of glutamate concentration-response curves for Ca2+ mobilization; assay type: cell-based
mGlu5 [6] = biological target: T1, mGlu5; assay: Agonist activity in mGlu5 intracellular Ca2+ mobilization; assay type: cell-based; conditions: absence of glutamate

T1 sequence (P31424 21-1203): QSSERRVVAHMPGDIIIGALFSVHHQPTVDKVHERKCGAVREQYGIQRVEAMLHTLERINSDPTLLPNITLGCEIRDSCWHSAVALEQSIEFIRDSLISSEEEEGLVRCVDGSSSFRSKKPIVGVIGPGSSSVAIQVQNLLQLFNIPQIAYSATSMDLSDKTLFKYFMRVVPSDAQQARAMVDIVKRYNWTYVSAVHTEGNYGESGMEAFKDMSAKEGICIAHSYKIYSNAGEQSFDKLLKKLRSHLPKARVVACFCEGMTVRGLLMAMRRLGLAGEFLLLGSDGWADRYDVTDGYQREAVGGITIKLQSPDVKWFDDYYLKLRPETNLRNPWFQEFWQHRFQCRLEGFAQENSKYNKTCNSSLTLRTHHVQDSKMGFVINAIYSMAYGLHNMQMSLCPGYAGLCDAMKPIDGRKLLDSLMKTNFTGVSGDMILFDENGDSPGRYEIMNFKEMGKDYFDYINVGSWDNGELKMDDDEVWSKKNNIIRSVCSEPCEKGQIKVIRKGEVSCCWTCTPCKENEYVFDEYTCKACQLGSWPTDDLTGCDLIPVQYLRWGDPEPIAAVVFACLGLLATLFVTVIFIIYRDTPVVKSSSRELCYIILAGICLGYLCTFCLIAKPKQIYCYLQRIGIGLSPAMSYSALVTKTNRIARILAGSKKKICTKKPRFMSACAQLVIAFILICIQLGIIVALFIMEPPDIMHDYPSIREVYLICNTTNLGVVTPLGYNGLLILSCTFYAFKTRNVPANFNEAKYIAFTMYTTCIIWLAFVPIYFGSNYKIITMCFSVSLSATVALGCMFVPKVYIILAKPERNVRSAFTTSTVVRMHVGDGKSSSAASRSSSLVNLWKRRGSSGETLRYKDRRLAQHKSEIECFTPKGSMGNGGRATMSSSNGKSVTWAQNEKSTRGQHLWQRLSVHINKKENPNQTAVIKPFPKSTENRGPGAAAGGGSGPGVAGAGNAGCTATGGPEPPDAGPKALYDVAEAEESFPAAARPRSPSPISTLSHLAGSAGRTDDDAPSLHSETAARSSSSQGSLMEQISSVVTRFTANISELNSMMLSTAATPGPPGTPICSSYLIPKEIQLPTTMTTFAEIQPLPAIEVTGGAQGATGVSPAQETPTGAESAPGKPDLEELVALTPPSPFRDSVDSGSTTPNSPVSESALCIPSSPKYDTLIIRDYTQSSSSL

EC80 glutamate inhibition hill slope (mGlu5 [1]): −1.53 ± 0.18 | EC80 glutamate inhibition pKB (mGlu5 [1]; operational model of allosterism applied to EC80 glutamate inhibition curves): 7.97 ± 0.16 | displacement of [3H]mPEPy binding, incubation time 4 h (mGlu5 [2]): no effect | effect of pre-exposure on potency or maximal response to glutamate or VU0424465 (mGlu5 [4]; 10 min exposure followed by five extended washes): no effect
Compound: Cc1cccc(C#Cc2ccccc2)n1 [6 (MPEP), MPEP, reference compound]
[3H]mPEPy binding after pretreatment, three (5 min) washes (mGlu5 [3]): reduced [^3H]mPEPy binding to a similar extent | inhibition of mGlu5 photoaffinity labeling of the clickable photoprobes (purified mGlu5; saturating concentration (10 μM)): did not inhibit

pEC50 (untreated) (mGlu5 [4]; HEK293A-mGlu5-low, untreated): 6.60 ± 0.18 | pKA (mGlu5 [4]; equilibrium dissociation constant of the agonist, receptor depletion with azido-alkyne 8 (1uM)): 6.17 ± 0.25 | pEC50 (treated) (mGlu5 [4]; treated with azido-alkyne 8 (1uM)): 6.11 ± 0.23
Compound: C[C@@H](NC(=O)c1ccc(C#Cc2cccc(F)c2)cn1)C(C)(C)O [VU0424465]
ΔEmax (mGlu5 [4]): −18.3 ± 10.8 percentage of the maximum response to glutamate

IC50 (mGlu5 [1]): 647 nM | Kb (mGlu5 [1]): 891 nM | fold less potent than lead NAM 2 at inhibiting EC80 glutamate response (mGlu5 [1]): ~ 5 fold | EC80 glutamate inhibition hill slope (mGlu5 [1]): −0.91 ± 0.23 | Ki (mGlu5 [2]): 25.1 nM | displacement of [3H]mPEPy binding (mGlu5 [2]; initial assay conditions): incomplete displacement | fold higher mGlu5 binding affinity relative to lead NAM 2 (mGlu5 [2]; radioligand inhibition binding): 2 fold | fold increase of affinity estimate with 30 min versus 1 min preincubation (mGlu5 [5]): ~ 10 fold | effect on glutamate maximal functional response (mGlu5 [5]; 1 min pre-exposure): complete inhibition | Kb (mGlu5 [5]; affinity estimate pKB, 30 min preincubation, photoprobe preincubation 30 min): 36.3 nM | affinity estimate (pKB) fold difference to benzyl ether derivative 3 (mGlu5 [5]; allosteric interaction assay, 1 min): ≤ 5 fold | [3H]mPEPy binding after pretreatment, three (5 min) washes (mGlu5 [3]): significantly reduced | [3H]mPEPy binding after extensive wash protocol (five 1 h washes) (mGlu5 [3]; absence of UV irradiation): concentration-dependently inhibited
Compound: COc1cc(O)c(C(=O)c2ccccc2)cc1S(=O)(=O)O [compound 4]
displacement of [3H]mPEPy binding, incubation time 4 h (mGlu5 [2]): complete displacement; also recorded: fully displaced | intrinsic agonist activity at mGlu5 (mGlu5 [6]): No evidence of agonist activity; also recorded: no intrinsic agonist activity | Cy5.5 in-gel fluorescence of mGlu5 dimer band (purified mGlu5; absence of a competitor, versus vehicle): significantly increase

Compound: N[C@@H](CCC(=O)O)C(=O)O [glutamate]
ΔEmax (mGlu5 [4]): −46.3 ± 18.3 percentage of the maximum response to glutamate
